Reference: ChEMBL document CHEMBL1208712, “Synthesis and anti-HCV activity of 3',4'-oxetane nucleosides” (Bioorg Med Chem Lett, 2010)

Columns and labels:
[1] = Cytotoxicity against human HuH7 cells by MTS assay; format: cell-based, Huh-7
Summary of the method: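 Tested at concentrations up to 50.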

[2] = tested on: Hepatitis C virus; assay: Antiviral activity against HCV 1a infected in human HB-1 cells assessed as inhibition of viral RNA replication after 24 hrs; format: functional, organism-based, Hepacivirus hominis; conditions: subtype 1a, HB1, 24 h
[3] = Inhibition of HCV NS5B polymerase after 30 mins; set-up: species or system Hepacivirus hominis

| EC90 [2] | IC50 [3] | EC90 ([2]; read-out: EC90) | Ki [3] | SMILES | CC50 [1] |
| --- | --- | --- | --- | --- | --- |
| > 50 µM |  |  |  | Nc1ccn([C@@H]2O[C@@]3(CO)CO[C@H]3[C@@H]2F)c(=O)n1 | > 50 µM |
|  | 31 µM |  |  | Nc1ccn([C@@H]2O[C@@]3(COP(=O)(O)OP(=O)(O)OP(=O)(O)O)CO[C@H]3[C@H]2F)c(=O)n1 |  |
| 5.21 µM |  |  |  | Nc1ccn([C@@H]2O[C@H](CO)[C@@H](O)[C@H]2F)c(=O)n1 | > 50 µM |
|  | 32.8 µM |  |  | Nc1ccn([C@@H]2O[C@@]3(COP(=O)(O)OP(=O)(O)OP(=O)(O)O)CO[C@H]3C2(F)F)c(=O)n1 |  |
| > 50 µM |  |  |  | Nc1ccn([C@@H]2O[C@@]3(CO)CO[C@H]3[C@H]2F)c(=O)n1 | > 50 µM |
|  |  | 4.6 µM |  | C[C@@]1(F)[C@H](O)[C@@H](CO)O[C@H]1n1ccc(N)nc1=O | > 50 µM |
| > 50 µM |  |  |  | Nc1ccn([C@@H]2O[C@H](CO)[C@@H](O)[C@@H]2F)c(=O)n1 | > 50 µM |
|  | 5.37 µM |  | 0.059 µM | C[C@@]1(F)[C@H](O)[C@@H](COP(=O)(O)OP(=O)(O)OP(=O)(O)O)O[C@H]1n1ccc(N)nc1=O [PSI-6130-TP] |  |
| > 50 µM |  |  |  | Nc1ncnc2c1ncn2[C@@H]1O[C@@]2(CO)CO[C@H]2[C@H]1F | > 50 µM |
| > 50 µM |  |  |  | C[C@@]1(F)[C@@H]2OC[C@]2(CO)O[C@H]1n1ccc(N)nc1=O | > 50 µM |
| < 1 µM |  |  |  | Nc1ccn([C@@H]2O[C@H](CO)[C@@H](O)C2(F)F)c(=O)n1 [GEMCITABINE] | < 0.1 µM |
|  | 78.9 µM |  |  | Nc1ccn([C@@H]2O[C@@]3(COP(=O)(O)OP(=O)(O)OP(=O)(O)O)CO[C@H]3[C@@H]2F)c(=O)n1 |  |
| > 50 µM |  |  |  | Nc1ccn([C@@H]2O[C@@]3(CO)CO[C@H]3C2(F)F)c(=O)n1 | > 50 µM |
| > 50 µM |  |  |  | CO[C@H]1[C@H](n2ccc(N)nc2=O)O[C@@]2(CO)CO[C@@H]12 | > 50 µM |
